Assay [1] has as its system Candida albicans. Description: Antifungal activity against Candida albicans MTCC 227 by conventional broth microdilution method. In kind it is functional. A general note: Broth dilution looks for growth in wells or tubes with falling amounts of substance.
Assay [2] concerns Staphylococcus aureus. Description: Antibacterial activity against Staphylococcus aureus MTCC 96 by conventional broth microdilution method. The format is functional.
Assay [3] deals with Mycobacterium tuberculosis. Description: Antimycobacterial activity against Mycobacterium tuberculosis H37Rv by Lowenstein-Jensen slope method. To be noted: for MIC: Mycobacterium tuberculosis, H37Rv. The format is functional.
Assay [4] concerns Streptococcus pyogenes. Description: Antibacterial activity against Streptococcus pyogenes MTCC 442 by conventional broth microdilution method. In kind it is functional.
Assay [5] concerns Pseudomonas aeruginosa. Kind of assay: Antibacterial activity against Pseudomonas aeruginosa MTCC 1688 by conventional broth microdilution method. The format is functional.
Assay [6] concerns Escherichia coli. Description: Antibacterial activity against Escherichia coli MTCC 443 by conventional broth microdilution method. In kind it is functional.
Assay [7] concerns Aspergillus niger. Kind of assay: Antifungal activity against Aspergillus niger MTCC 282 by conventional broth microdilution method. In kind it is functional.
Assay [8] concerns Aspergillus clavatus. Kind of assay: Antifungal activity against Aspergillus clavatus MTCC 1323 by conventional broth microdilution method. The format is functional.
In assay [9] the test system is Streptococcus pyogenes. Description: Ratio of ciprofloxacin MIC to compound MIC for Streptococcus pyogenes MTCC 442. In kind it is functional.
In assay [10] the test system is HeLa. Kind of assay: Cytotoxicity against human HeLa cells after 24 hrs incubation by MTT assay. In kind it is functional, cell-based. An outline of the steps:
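HeLa cells (1.0 × 10⁴) were exposed to a range of test compound concentrations for 24 h at 37 °C under 5% CO₂. MTT was then added, the supernatant was discarded, and the formazan was dissolved in DMSO. Absorbance was read at 540 nm, and IC₅₀ was reported in µM.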
In general terms: Formazan colour is commonly taken as a measure of viable cells.

Assay [11] has as its system Staphylococcus aureus. Kind of assay: Ratio of ciprofloxacin MIC to compound MIC for Staphylococcus aureus MTCC 96. In kind it is functional.
The test system of assay [12] is Pseudomonas aeruginosa. Kind of assay: Ratio of ciprofloxacin MIC to compound MIC for Pseudomonas aeruginosa MTCC 1688. The format is functional.

Consider 18 molecules from ChEMBL document CHEMBL3297679, “Studies on molecular properties prediction, antitubercular and antimicrobial activities of novel quinoline based pyrimidine motifs” (Bioorg Med Chem Lett, 2014).

One may read the MIC as the least concentration at which growth counts as inhibited. Low values mean a more susceptible organism, high ones a less susceptible organism. What is called pIC50 is −log10 of the IC50, conventionally taken in molar units. A lower pIC50 goes with a large IC50.

pIC50: −log10 of the molar value. Converted amounts (≈) assume the structure as drawn. A value given as a limit tells only on which side of the number the result lay.

On to `N#CCCSC1=NC(c2ccc(F)cc2)=CC(c2cc3cc(Cl)ccc3nc2Cl)N1` (configuration not stated), for which the MIC in assay [1] was 1000 µg/mL (≈ 2190 µM); in assay [2], 500 µg/mL (≈ 1090 µM); in assay [4], 500 µg/mL (≈ 1090 µM); in [5], > 1000 µg/mL; in assay [6], 1000 µg/mL (≈ 2190 µM); in assay [7], 1000 µg/mL (≈ 2190 µM). Moreover, in assay [8], the MIC was 500 µg/mL (≈ 1090 µM). In assay [3], the “inhibition (INH)” value came out at 69%.

Take `N#CCCSC1=NC(c2cccc(O)c2)=CC(c2cc3cc(Cl)ccc3nc2Cl)N1` (configuration not stated): the MIC in assay [1] is 500 µg/mL (≈ 1100 µM); in assay [2], 100 µg/mL (≈ 220 µM); in assay [3], 100 µg/mL (≈ 220 µM); in assay [4], 100 µg/mL (≈ 220 µM); in assay [5], 250 µg/mL (≈ 549 µM); in assay [6], 125 µg/mL (≈ 275 µM). Also, the MIC in [7] and in assay [8] was 250 µg/mL (≈ 549 µM) in each case. Besides, in [3], the “inhibition (INH)” value is listed as 98%.

For the molecule `O=C(O)c1cn(C2CC2)c2cc(N3CCNCC3)c(F)cc2c1=O` [CIPROFLOXACIN], the figures for the MIC in assay [2], in [4] and in assay [6] were 50 µg/mL (≈ 151 µM), 50 µg/mL (≈ 151 µM) and 25 µg/mL (≈ 75.4 µM), respectively.

As to `N#CCCSC1=NC(c2cccc(Cl)c2)=CC(c2cc3cc(Cl)ccc3nc2Cl)N1` (configuration not stated), the MIC in assay [1] was > 1000 µg/mL; in assay [2] it was 250 µg/mL (≈ 528 µM); in assay [4], 500 µg/mL (≈ 1060 µM); in assay [5], 500 µg/mL (≈ 1060 µM); in assay [6], 1000 µg/mL (≈ 2110 µM); in assay [7], 500 µg/mL (≈ 1060 µM). For the same molecule, inhibition of growth in assay [8] (MIC) required 1000 µg/mL (≈ 2110 µM). Further, the “inhibition (INH)” value in assay [3] was 62%.

For `COC1=CC(=O)C[C@@H](C)[C@]12Oc1c(Cl)c(OC)cc(OC)c1C2=O` [GRISEOFULVIN], the MIC in assay [1] was determined as 500 µg/mL (≈ 1420 µM); in [7], 100 µg/mL (≈ 283 µM); in assay [8], 100 µg/mL (≈ 283 µM).

Regarding `N#CCCSC1=NC(c2cccc(F)c2)=CC(c2cc3cc(Cl)ccc3nc2Cl)N1` (configuration not stated), the MIC in assay [1] was 1000 µg/mL (≈ 2190 µM); in [2], 125 µg/mL (≈ 273 µM); in assay [4] it was 250 µg/mL (≈ 547 µM); in [5], 500 µg/mL (≈ 1090 µM); in [6], 500 µg/mL (≈ 1090 µM); in assay [7], > 1000 µg/mL. The MIC in assay [8] was determined as 500 µg/mL (≈ 1090 µM). Further, the “inhibition (INH)” value in [3] was found to be 41%.

Turning to `N#CCCSC1=NC(c2cccc(Br)c2)=CC(c2cc3cc(Cl)ccc3nc2Cl)N1` (configuration not stated), the MIC in assay [1] was > 1000 µg/mL; in [2] it was 500 µg/mL (≈ 965 µM); in assay [4], 1000 µg/mL (≈ 1930 µM); in assay [5], 1000 µg/mL (≈ 1930 µM); in assay [6], > 1000 µg/mL; in [7], 500 µg/mL (≈ 965 µM). Also, the MIC in [8] turned out to be 1000 µg/mL (≈ 1930 µM). Further, the “inhibition (INH)” value in [3] came out at 66%.

Take `N#CCCSC1=NC(c2cccc([N+](=O)[O-])c2)=CC(c2cc3cc(Cl)ccc3nc2Cl)N1` (configuration not stated): the MIC in [1] was > 1000 µg/mL; in assay [2], 500 µg/mL (≈ 1030 µM); in assay [4], 1000 µg/mL (≈ 2060 µM); in [5] it was 1000 µg/mL (≈ 2060 µM); in assay [6], > 1000 µg/mL; in [7], 500 µg/mL (≈ 1030 µM). In addition, the MIC in assay [8] is > 1000 µg/mL. The “inhibition (INH)” value in assay [3] was 38%.

Regarding `NNC(=O)c1ccncc1` [ISONIAZID], the MIC in assay [3] stood at 0.2 µg/mL (≈ 1.46 µM).

In the case of `N#CCCSC1=NC(c2ccc(Cl)cc2)=CC(c2cc3cc(Cl)ccc3nc2Cl)N1` (configuration not stated), the MIC is > 1000 µg/mL in assay [1]; 250 µg/mL (≈ 528 µM) in [2]; 500 µg/mL (≈ 1060 µM) in [4]; 500 µg/mL (≈ 1060 µM) in [5]; 1000 µg/mL (≈ 2110 µM) in [6]; 500 µg/mL (≈ 1060 µM) in assay [7]. The molecule further gave an MIC in assay [8] of 1000 µg/mL (≈ 2110 µM). Further, the “inhibition (INH)” value in [3] was found to be 42%.

On to `N#CCCSC1=NC(c2ccc([N+](=O)[O-])cc2)=CC(c2cc3cc(Cl)ccc3nc2Cl)N1` (configuration not stated), for which the MIC in assay [1] was > 1000 µg/mL; in assay [2], 1000 µg/mL (≈ 2060 µM); in assay [4], 500 µg/mL (≈ 1030 µM); in assay [5], 1000 µg/mL (≈ 2060 µM); in assay [6], 500 µg/mL (≈ 1030 µM); in [7], > 1000 µg/mL. The MIC in assay [8] was 1000 µg/mL (≈ 2060 µM). Moreover, the “inhibition (INH)” value in [3] is on record as 56%.

On to `N#CCCSC1=NC(c2ccc(Br)cc2)=CC(c2cc3cc(Cl)ccc3nc2Cl)N1` (configuration not stated), for which the minimal inhibitory concentration (MIC) was found to be 500 µg/mL (≈ 965 µM) in assay [1]; 250 µg/mL (≈ 482 µM) in [2]; 500 µg/mL (≈ 965 µM) in assay [4]; 500 µg/mL (≈ 965 µM) in [5]; 1000 µg/mL (≈ 1930 µM) in assay [6]; 1000 µg/mL (≈ 1930 µM) in assay [7]. This molecule displayed an MIC in assay [8] of 500 µg/mL (≈ 965 µM). Moreover, the “inhibition (INH)” value in [3] was determined as 58%.

On to `N#CCCSC1=NC(c2ccccc2)=CC(c2cc3cc(Cl)ccc3nc2Cl)N1` (configuration not stated), for which the MIC was 1000 µg/mL (≈ 2280 µM) in assay [1]; 100 µg/mL (≈ 228 µM) in [2]; 250 µg/mL (≈ 569 µM) in assay [4]; 250 µg/mL (≈ 569 µM) in assay [5]; 500 µg/mL (≈ 1140 µM) in assay [6]; 1000 µg/mL (≈ 2280 µM) in assay [7]. This molecule also yielded an MIC in assay [8] of 500 µg/mL (≈ 1140 µM). In addition, in [3], the “inhibition (INH)” value worked out at 62%.

With `COc1ccc(C2=CC(c3cc4cc(Cl)ccc4nc3Cl)NC(SCCC#N)=N2)cc1` (configuration not stated), the Ratio in assay [9] and in assay [11] was 4 throughout. Further, the MIC in [1] turned out to be 1000 µg/mL (≈ 2130 µM); in assay [2] it was 12.5 µg/mL (≈ 26.6 µM); in assay [3], 0.2 µg/mL (≈ 0.426 µM); in assay [4] it was 25 µg/mL (≈ 53.3 µM); in [5] it was 25 µg/mL (≈ 53.3 µM); in assay [6] it was 25 µg/mL (≈ 53.3 µM). Moreover, the MIC in assay [7] and in assay [8] was 250 µg/mL (≈ 533 µM) throughout. In addition, the pIC50 in assay [10] was < 4.00. Moreover, in [3], the “inhibition (INH)” value came to 99%.

Consider `Cc1cccc(C2=CC(c3cc4cc(Cl)ccc4nc3Cl)NC(SCCC#N)=N2)c1` (configuration not stated), for which the MIC in assay [1] stood at 1000 µg/mL (≈ 2210 µM); in assay [2], 100 µg/mL (≈ 221 µM); in [4] it was 100 µg/mL (≈ 221 µM); in [5], 100 µg/mL (≈ 221 µM); in [6], 250 µg/mL (≈ 551 µM); in assay [7] it was 500 µg/mL (≈ 1100 µM). Also, in [8], it took 500 µg/mL (≈ 1100 µM) to inhibit growth (MIC). In addition, the “inhibition (INH)” value in assay [3] stood at 81%.

On to `Cc1ccc(C2=CC(c3cc4cc(Cl)ccc4nc3Cl)NC(SCCC#N)=N2)cc1` (configuration not stated), for which the Ratio in assay [9] and in assay [11] was 2 throughout. For the same molecule, the MIC was 500 µg/mL (≈ 1100 µM) in [1]; 25 µg/mL (≈ 55.1 µM) in [2]; 3.12 µg/mL (≈ 6.88 µM) in assay [3]; 25 µg/mL (≈ 55.1 µM) in [4]; 50 µg/mL (≈ 110 µM) in assay [5]; 50 µg/mL (≈ 110 µM) in [6]. Further, the MIC in assay [7] was 500 µg/mL (≈ 1100 µM); in [8] it was 250 µg/mL (≈ 551 µM). In addition, the negative logarithm of the IC50 (pIC50) in [10] is 4.03. In assay [3], the “inhibition (INH)” value is given as 98%.

On to `COc1cccc(C2=CC(c3cc4cc(Cl)ccc4nc3Cl)NC(SCCC#N)=N2)c1` (configuration not stated), for which the MIC in assay [1] worked out at 500 µg/mL (≈ 1070 µM); in assay [2], 50 µg/mL (≈ 107 µM); in assay [3] it was 12.5 µg/mL (≈ 26.6 µM); in [4], 100 µg/mL (≈ 213 µM); in [5], 250 µg/mL (≈ 533 µM); in [6], 100 µg/mL (≈ 213 µM). Besides, the figures for the minimal inhibitory concentration (MIC) in assay [7] and in assay [8] were 500 µg/mL (≈ 1070 µM) and 100 µg/mL (≈ 213 µM), respectively. Besides, the “inhibition (INH)” value in [3] turned out to be 97%.

With `N#CCCSC1=NC(c2ccc(O)cc2)=CC(c2cc3cc(Cl)ccc3nc2Cl)N1` (configuration not stated), the Ratio is reported as 4 in [9], 2 in assay [12] and 4 in [11]. Also, the MIC amounted to 250 µg/mL (≈ 549 µM) in [1]; 25 µg/mL (≈ 54.9 µM) in assay [2]; 3.12 µg/mL (≈ 6.85 µM) in assay [3]; 12.5 µg/mL (≈ 27.5 µM) in [4]; 25 µg/mL (≈ 54.9 µM) in [5]; 50 µg/mL (≈ 110 µM) in assay [6]. For the same molecule, the MIC in [7] and in [8] was 25 µg/mL (≈ 54.9 µM) throughout. Moreover, in assay [10], the pIC50 is < 4.00. In assay [3], the “inhibition (INH)” value is 99%.
